Assay outcomes deposited in PubChem by several laboratories.
Compounds with a hit are over-represented: about 1.8% of the library has one in this group of screens.
Cneo AK release: causes C. neoformans cell lysis. actives 0.2% (n = 360,000). adenylate kinase release luminescence, 4 h; normalised: neutral wells 0, clomiphene wells 100. lysis activity, % at 15 µM. AID 651654;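 active = mean lysis activity across replicates of at least 80%, whatever share of replicates individually reach that level; inactive = mean lysis activity below 80%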
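read-out = cell lysis signal | test system = log-phase Cryptococcus neoformans yeast cells | input = cells at 5 × 10^6 per mL | medium = fresh YPD growth medium | signal = luminescent adenylate kinase detection reagent | timing = 4 h at 37 °C static, read 1 h later | dosing = single dose | controls = Clomiphene as positive lysis control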
Mot1-301 SUMO: SUMOylation pathway inhibition by Mot1-301 growth rescue; actives 1% (n = 320,000); growth rescue, % at 18.8 µM; S. cerevisiae Mot1-301 growth rescue, ATP luminescence, 38.5C; percent above DMSO median, 100 means doubled;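 active = every valid replicate shows activation above 250% relative to neutral control wells; inactive = the rest, any valid replicate at or below 250%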;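 note: OY570 slx delta 5 strain wells were the positive control but not used for scaling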
Efflux pump inh: blocks antifungal efflux pumps in multiplex yeast assay; S. cerevisiae Candida pump triplex, Nile Red efflux; inhibition, % at 10 µM; actives 0.44% (n = 330,000);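 active = plate passing quality check with inhibition over a set limit, or well fluorescence over plate mean plus 4 SD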;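 note: Nile Red retained in pooled yeast measured as flow cytometry median fluorescence; 0% = buffer negative control and 100% = Enniatin B positive control; higher means more Nile Red kept so more efflux inhibition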
Statin myotox sup: protects C2C12 myotubes from simvastatin toxicity; ATP luminescence, 48 h; scaled: DMSO 0, geranylgeraniol control 100; actives 0.78% (n = 330,000); AID 602340; rescue of ATP level, % at 7.49 µM;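 active = mean ATP rescue above about 67%, or every replicate alone reaching that limit, limit read from the data, passing the limit was not always enough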;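 note: myotubes were challenged with 10 µM simvastatin during compound exposure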
Yeast Mot1 SUMO: inhibits SUMO pathway, affecting Mot1-301 yeast growth; shares compounds with Mot1-301 SUMO; S. cerevisiae Mot1-301 galactose growth, ATP luminescence, 24 h; -100 = growth of slx-deleted rescue strain; growth activity, percent, % at 42 µM; 2,300 tested, under 10 active;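 active = Signal drops as the depositor expects, and the fitted half-maximal dose is no more than ten times the top valid tested dose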;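 note: more negative values mean stronger growth rescue toward the control strain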
Active calls of the source: *; ? = inconclusive; · = no result given; + = active, no number; [ ] = dose if it differs, or a comment.

SMILES	Cneo AK release	Mot1-301 SUMO	Efflux pump inh	Statin myotox sup	Yeast Mot1 SUMO
Cc1c(NC(=O)CSc2nnnn2Cc2ccccc2)c(=O)n(-c2ccccc2)n1C	0	11	0	-11	·
CC(NC(=O)OCc1ccccc1)C(=O)N1CC(O)CC1C(=O)O (centres undefined)	-4	451*	·	·	1[21 µM]
CCOc1cc(-c2ccccc2)nc(N)n1	5	460*	0	2	0
CCC(=O)c1ccc(OCC(=O)OC(C)C(=O)Nc2c(C)n(C)n(-c3ccccc3)c2=O)cc1 (centres undefined)	-3	·	·	-8	·
CCOc1cccc2cc(-c3nnc(NCc4ccco4)s3)c(=O)oc12	-1	-4	0	·	·
N#C/C(=C\c1cn(-c2ccccc2)nc1-c1cccnc1)c1nnc2n1CCCCC2	-1	397*	0	0	0
S=C(Nc1ccc(Cl)cc1)N1CCN(Cc2ccccc2)CC1	2	590*	0	-2	0
Cc1cc(C)n(/N=C/c2ccc(O)cc2)c(=O)c1C#N	-1	4	0	3	·
Nc1ccnc(=O)[nH]1	0	654*	0	-1	0
S=C(c1ccc(N2CCOCC2)cc1)N1CCCCC1	-1	367*	0	7	0
Cc1cccc(OCCNC(=O)c2cc(C3CC3)nc3c2cnn3C(C)C)c1	0	·	·	1	·
CC(C)CN(C(=O)CCC(=O)OC(C)C(=O)Nc1cccc(C#N)c1)c1c(N)n(CC(C)C)c(=O)[nH]c1=O (centres undefined)	-5	130	0	15	·
CCCCOc1ccc(C(=O)N2CCN(c3ncccn3)CC2)cc1	0	8	0	1	·
COC(=O)c1cccc(NC(=O)c2cccnc2)c1	1	+	0	·	0
COc1ccccc1N(C)S(=O)(=O)c1ccc(C(=O)NCc2ccc3c(c2)OCO3)cc1	·	1	0	·	·
CC1(C)c2[nH]c3ccccc3c2C[C@H]2C(=O)N(Cc3cccc(F)c3)C(=O)N21	-1	448*	0	1	-1
O=[N+]([O-])c1cccc(-c2nc3ccc([N+](=O)[O-])cc3[nH]2)c1	·	359*	0	·	1
COc1cc(NC(=O)Cn2cnc(S(=O)(=O)N3CCCCC3)c2)cc(OC)c1OC	0	25	0	-11	·
C[C@H](CO)N1C[C@H](C)[C@@H](CN(C)S(=O)(=O)c2cccs2)Oc2ccc(NC(=O)Cc3ccccc3)cc2C1=O	11	-4	0	-9	·
CCOC(=O)/C=c1\s/c(=C\c2c(OCC)ccc3ccccc23)c(=O)n1CC(=O)NCC1CCCO1 (centres undefined)	·	-1	1	·	·
COC(=O)C1=C(C)N(Cc2ccccc2)C(=NCCCCO)N[C@H]1c1ccccc1	·	17	0	·	·
CC(C)CC#Cc1cnc2c(c1)C(=O)N([C@@H](C)CO)C[C@H](C)[C@@H](CN(C)S(=O)(=O)c1ccccc1)O2	-6	·	·	-1	·
CC(C)(C)NC(=O)NCc1cccnc1	·	-17	0	·	·
COc1ccc(CCNC(=O)C(=O)NCCOc2ccccc2)cc1OC	·	25	0	·	·
Cc1cc(C)n(C(=O)CNC(=O)c2ccc3c(c2)OCCO3)n1	11	601*	0	·	0
SMILES	Cneo AK release	Mot1-301 SUMO	Efflux pump inh	Statin myotox sup	Yeast Mot1 SUMO
O=c1c2ccccc2c2ccccc2c(=O)n1Cc1ccco1	5	64	0	13	·
COc1cc(Br)cc(/C=N/NC(=O)Cc2ccccc2)c1O	·	35	0	·	·
C[C@H](CO)N1C[C@H](C)[C@@H](CN(C)Cc2ccc(Oc3ccccc3)cc2)Oc2ccc(NC(=O)C3CCCCC3)cc2CC1=O	0	·	·	?	·
CCOC(=O)C1CCN(C(=O)c2ccc3c(c2)NC(=O)/C(=C/c2ccccc2)S3)CC1	-4	405*	0	-6	-1
COc1ccccc1/C=C/C=C1\Oc2c(ccc(O)c2CN(C)C)C1=O	4	8	0	26	·
N[C@@H](Cc1ccc(O)c(I)c1)C(=O)O	·	640*	0	·	0
COc1ccc(-c2cnc3c(c2)C(=O)N([C@H](C)CO)C[C@H](C)[C@H](CN(C)Cc2ccc(F)cc2)O3)cc1	98*	·	·	54	·
Cc1ccc(NC(=S)NNC(=O)c2ccc(N3CCOCC3)c([N+](=O)[O-])c2)cc1C	·	366*	0	·	0
Cc1csc(CNc2ncnc3ccc(-c4ccccc4Cl)cc23)c1	-1	+	0	-4	-1
CNC(=O)COC(=O)c1cc(-c2ccco2)nc2ccccc12	0	+	0	-21	0
CCCCn1c(N)c(N(CCOC)C(=O)c2ccc(Cl)c(S(=O)(=O)N3CCCCC3)c2)c(=O)[nH]c1=O	1	698*	0	2	0
O=C(NC1=NCCS1)c1ccc(C(F)(F)F)cc1	-1	-11	0	-6	·
COc1ccc(S(=O)(=O)N2CCN=C2SCc2cccc(F)c2)cc1	-1	33	0	·	·
C[C@@H]1CN([C@@H](C)CO)S(=O)(=O)c2ccc(C3=CCCCC3)cc2O[C@@H]1CN(C)C(=O)c1ccccc1	40	·	·	-51	·
COC(=O)c1scc(C)c1NC(=O)c1cccc(C#N)c1	-1	-9	0	1	·
O=C(CN1C(=O)/C(=C/c2ccccc2F)Sc2ccccc21)NCCCN1CCOCC1	2	178	0	-1	·
Cc1c(NC(=O)C(C)Sc2nnc(-c3ccccc3)o2)c(=O)n(-c2ccccc2)n1C (centres undefined)	1	373*	0	-11	0
CCCCC(O)(CCCC)C(=O)NN(C(=O)OC)c1ccc(C)cc1	1	446*	0	·	0
CC1Cc2ccccc2N1C(=O)Cn1c(=O)cc(O)c2ccccc21 (centres undefined)	0	636*	0	1	0
O=C1CN(C(=O)c2c(F)cccc2F)C(c2ccc(F)cc2)c2cc(F)ccc2N1 (centres undefined)	0	677*	0	6	-1
Cc1cc(C(=O)N2CCCC(Nc3ccc(C)c(C)c3)C2)nc(C)n1 (centres undefined)	-1	·	·	22	·
O=C1CN(Cc2nc3cc(Cl)ccc3c(=O)[nH]2)CCN1	0	-5	0	-2	·
O=C(CN1C(=O)NC2(CCc3ccccc32)C1=O)NCc1ccccc1Cl (centres undefined)	2	-6	0	15	·
COc1ccc(O)c(C(=O)c2cnc3c(c2)c(=O)[nH]c(=O)n3C)c1	0	3	0	·	·
COCCn1c(C)cc(C(=O)CSc2ccc(NC(C)=O)cc2)c1C	·	-16	0	·	·
O=C(Cc1ccccc1)N1CCCC1c1ccccc1 (centres undefined)	0	+	0	6	0
C[C@H](CO)N1C[C@H](C)[C@@H](CN(C)Cc2ccccc2)Oc2ccc(NS(=O)(=O)c3ccc(Cl)cc3)cc2CC1=O	-2	·	·	58	·
CCCn1nc(C(=O)NNC(=O)c2cc(S(=O)(=O)NC)ccc2Br)c2ccccc2c1=O	·	549*	0	·	-1
CC(=O)Nc1ccc(C(=O)Nc2cc(C(F)(F)F)ccc2-n2cnc3ccccc32)cc1	·	65	0	·	·
